{"source": "paper PMC7047575", "about": "(The AAPS journal, 2018)", "key": {"[1]": {"system": "METH-sensitized locomotor activity", "test": "METH-induced hyperactivity in METH-sensitized rats, GZ-11610 s.c.", "type": "in vivo, rat", "conditions": "1-30 mg/kg, 15 min before METH 1 mg/kg s.c., vs vehicle"}, "[2]": {"target": "VMAT2 (Rattus norvegicus, UniProt Q01827)", "sequence (Q01827 whole entry)": "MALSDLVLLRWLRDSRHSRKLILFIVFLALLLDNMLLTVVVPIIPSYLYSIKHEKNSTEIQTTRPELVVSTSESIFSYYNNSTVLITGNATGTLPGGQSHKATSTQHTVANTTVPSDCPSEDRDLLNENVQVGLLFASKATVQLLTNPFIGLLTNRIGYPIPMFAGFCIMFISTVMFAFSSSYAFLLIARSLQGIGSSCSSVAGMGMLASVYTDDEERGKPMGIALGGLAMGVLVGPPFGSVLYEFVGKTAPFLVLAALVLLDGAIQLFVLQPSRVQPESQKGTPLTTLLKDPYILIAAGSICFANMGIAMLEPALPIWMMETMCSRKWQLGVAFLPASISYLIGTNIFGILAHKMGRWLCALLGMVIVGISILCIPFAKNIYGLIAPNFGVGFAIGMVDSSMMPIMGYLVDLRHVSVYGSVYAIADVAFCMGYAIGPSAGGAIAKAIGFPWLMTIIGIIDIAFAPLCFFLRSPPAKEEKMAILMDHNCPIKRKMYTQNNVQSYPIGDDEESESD", "test": "Vesicular [3H]DA uptake, rat striatal synaptic vesicles", "type": "biochemical"}, "[3]": {"target": "α7 nAChRs (Rattus norvegicus, UniProt Q05941)", "sequence (Q05941 23-502)": "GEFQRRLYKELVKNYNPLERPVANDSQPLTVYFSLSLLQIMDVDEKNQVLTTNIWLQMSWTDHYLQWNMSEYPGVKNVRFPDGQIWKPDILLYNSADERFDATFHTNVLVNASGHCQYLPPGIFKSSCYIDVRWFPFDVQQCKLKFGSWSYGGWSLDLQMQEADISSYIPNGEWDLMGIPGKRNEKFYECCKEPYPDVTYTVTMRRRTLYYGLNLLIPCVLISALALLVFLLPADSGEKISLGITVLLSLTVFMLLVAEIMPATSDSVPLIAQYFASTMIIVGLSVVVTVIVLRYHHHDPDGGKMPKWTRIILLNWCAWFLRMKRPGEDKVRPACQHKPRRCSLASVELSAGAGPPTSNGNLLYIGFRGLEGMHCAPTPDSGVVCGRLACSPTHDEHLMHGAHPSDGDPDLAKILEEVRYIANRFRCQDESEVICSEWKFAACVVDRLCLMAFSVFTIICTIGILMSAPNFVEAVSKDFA", "test": "[3H]MLA binding to rat brain membranes", "conditions": "0.1 nM - 0.1 mM", "method_in_brief": "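Membranes from rat whole brain minus cortex and cerebellum, washed by repeated 31,000 g spins, with a 10 min 37°C incubation. Binding used 100–140 μg protein, test compound at 7–9 concentrations (0.1 nM–0.1 mM), and [3H]MLA added at 3 nM, in HEPES saline buffer pH 7.5, for 60 min at room temperature. Nonspecific binding was defined with 10 μM nicotine. Read-out by PEI-GF/B filtration and scintillation; n=3.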"}, "[4]": {"target": "hERG channels (Homo sapiens, UniProt Q12809)", "sequence (Q12809 whole entry)": "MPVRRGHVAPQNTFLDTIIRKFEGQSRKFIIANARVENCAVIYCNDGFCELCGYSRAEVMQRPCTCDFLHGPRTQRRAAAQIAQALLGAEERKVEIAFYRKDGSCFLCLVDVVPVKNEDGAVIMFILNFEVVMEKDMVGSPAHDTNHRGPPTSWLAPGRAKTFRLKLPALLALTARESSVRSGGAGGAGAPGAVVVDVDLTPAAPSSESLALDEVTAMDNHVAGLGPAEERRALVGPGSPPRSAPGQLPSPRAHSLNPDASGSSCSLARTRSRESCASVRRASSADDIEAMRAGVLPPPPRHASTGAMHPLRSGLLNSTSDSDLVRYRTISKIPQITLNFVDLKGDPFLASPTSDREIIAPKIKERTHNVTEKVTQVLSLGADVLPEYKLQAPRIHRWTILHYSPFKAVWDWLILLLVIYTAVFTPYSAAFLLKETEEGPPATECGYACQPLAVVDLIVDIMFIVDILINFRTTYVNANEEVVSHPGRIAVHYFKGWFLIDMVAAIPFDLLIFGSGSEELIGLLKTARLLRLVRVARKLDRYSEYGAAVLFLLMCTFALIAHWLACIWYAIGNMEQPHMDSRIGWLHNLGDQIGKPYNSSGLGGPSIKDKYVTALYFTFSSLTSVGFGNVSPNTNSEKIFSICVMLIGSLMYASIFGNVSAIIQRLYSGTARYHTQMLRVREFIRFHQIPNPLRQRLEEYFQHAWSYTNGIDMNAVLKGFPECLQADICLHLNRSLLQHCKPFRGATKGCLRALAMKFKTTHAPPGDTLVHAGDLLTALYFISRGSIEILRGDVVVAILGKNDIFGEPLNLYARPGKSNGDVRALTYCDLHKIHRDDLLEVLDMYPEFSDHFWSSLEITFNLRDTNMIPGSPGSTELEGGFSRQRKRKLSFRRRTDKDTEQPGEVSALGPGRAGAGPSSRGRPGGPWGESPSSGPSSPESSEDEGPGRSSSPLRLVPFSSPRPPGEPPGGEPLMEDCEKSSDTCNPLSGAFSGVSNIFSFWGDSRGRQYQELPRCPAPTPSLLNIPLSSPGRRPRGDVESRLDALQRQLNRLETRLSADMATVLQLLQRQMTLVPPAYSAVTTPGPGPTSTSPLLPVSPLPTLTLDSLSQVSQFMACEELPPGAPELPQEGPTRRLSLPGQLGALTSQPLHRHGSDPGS", "test": "[3H]Dofetilide binding to hERG channels on HEK-293 cell membranes"}, "[5]": {"target": "SERT (Rattus norvegicus, UniProt P31652)", "sequence (P31652 whole entry)": "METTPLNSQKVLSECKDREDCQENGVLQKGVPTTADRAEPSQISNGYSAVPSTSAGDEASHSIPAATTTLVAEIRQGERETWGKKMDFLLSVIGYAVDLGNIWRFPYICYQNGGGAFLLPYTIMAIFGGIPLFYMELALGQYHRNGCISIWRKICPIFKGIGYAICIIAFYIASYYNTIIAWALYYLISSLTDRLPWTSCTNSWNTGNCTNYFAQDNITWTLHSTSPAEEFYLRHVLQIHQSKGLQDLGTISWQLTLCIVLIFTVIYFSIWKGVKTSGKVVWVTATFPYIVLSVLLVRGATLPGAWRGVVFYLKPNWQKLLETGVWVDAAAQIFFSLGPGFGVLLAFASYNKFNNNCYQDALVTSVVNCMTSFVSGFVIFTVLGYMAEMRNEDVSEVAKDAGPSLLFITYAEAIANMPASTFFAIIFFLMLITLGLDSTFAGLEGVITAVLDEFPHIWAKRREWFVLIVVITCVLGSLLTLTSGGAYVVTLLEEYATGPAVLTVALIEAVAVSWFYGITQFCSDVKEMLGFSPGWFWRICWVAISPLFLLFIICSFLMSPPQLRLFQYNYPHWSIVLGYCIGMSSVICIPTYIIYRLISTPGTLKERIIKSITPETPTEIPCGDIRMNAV", "test": "Synaptosomal [3H]5-HT uptake, rat striatal synaptosomes", "type": "biochemical"}, "[6]": {"target": "DAT (Rattus norvegicus, UniProt P23977)", "sequence (P23977 whole entry)": "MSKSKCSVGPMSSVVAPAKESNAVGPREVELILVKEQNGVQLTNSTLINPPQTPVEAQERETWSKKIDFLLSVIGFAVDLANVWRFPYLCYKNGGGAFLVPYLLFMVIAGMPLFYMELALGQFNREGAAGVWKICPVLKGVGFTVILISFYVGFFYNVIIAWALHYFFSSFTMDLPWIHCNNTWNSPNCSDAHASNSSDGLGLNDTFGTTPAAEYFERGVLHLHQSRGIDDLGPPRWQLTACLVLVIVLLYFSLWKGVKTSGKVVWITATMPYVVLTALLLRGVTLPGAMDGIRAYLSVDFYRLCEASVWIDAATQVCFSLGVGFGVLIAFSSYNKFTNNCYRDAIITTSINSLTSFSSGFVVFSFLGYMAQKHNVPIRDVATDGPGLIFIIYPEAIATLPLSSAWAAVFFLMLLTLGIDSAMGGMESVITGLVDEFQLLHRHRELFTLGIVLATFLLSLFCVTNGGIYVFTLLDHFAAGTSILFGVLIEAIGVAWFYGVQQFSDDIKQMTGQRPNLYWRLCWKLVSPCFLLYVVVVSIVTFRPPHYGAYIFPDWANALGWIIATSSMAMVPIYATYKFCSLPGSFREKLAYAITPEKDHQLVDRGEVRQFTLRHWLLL", "test": "Synaptosomal [3H]DA uptake, rat striatal synaptosomes", "type": "biochemical"}, "[7]": {"target": "α4β2 nAChRs (Rattus norvegicus, UniProt P09483+P12390)", "sequence (P09483 31-630)": "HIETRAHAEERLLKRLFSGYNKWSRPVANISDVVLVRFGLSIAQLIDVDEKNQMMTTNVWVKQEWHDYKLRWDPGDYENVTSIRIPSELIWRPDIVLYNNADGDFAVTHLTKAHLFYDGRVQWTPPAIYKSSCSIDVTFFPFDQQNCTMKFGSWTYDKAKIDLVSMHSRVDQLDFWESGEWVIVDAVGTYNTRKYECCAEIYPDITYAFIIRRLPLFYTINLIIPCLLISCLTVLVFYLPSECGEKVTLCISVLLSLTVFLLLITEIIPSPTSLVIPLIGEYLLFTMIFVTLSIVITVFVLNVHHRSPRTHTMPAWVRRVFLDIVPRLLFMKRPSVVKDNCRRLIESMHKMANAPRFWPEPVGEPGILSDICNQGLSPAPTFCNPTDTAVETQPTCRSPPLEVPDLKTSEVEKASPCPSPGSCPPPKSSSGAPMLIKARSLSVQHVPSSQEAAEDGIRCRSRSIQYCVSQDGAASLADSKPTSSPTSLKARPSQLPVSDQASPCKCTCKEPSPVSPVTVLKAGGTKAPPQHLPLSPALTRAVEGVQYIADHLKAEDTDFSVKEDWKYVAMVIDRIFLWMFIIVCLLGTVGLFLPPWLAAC", "sequence (P12390 25-500)": "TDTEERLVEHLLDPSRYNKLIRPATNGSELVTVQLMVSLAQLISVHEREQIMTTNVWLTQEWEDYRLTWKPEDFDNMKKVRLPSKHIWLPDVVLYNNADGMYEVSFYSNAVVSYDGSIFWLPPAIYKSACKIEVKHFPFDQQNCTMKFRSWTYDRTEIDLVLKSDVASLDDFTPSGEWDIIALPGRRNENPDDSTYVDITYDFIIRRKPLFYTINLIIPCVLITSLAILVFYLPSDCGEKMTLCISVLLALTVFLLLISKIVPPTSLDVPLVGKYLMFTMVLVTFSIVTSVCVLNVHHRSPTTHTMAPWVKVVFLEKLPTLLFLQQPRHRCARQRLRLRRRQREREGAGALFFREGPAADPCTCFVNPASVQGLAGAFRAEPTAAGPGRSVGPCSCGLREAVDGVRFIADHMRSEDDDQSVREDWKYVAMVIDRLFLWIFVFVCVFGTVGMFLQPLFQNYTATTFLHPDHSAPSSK", "test": "[3H]NIC binding to rat brain membranes", "conditions": "0.1 nM - 0.1 mM"}, "[8]": {"system": "METH-sensitized locomotor activity", "test": "METH-induced hyperactivity in METH-sensitized rats, GZ-11610 oral", "type": "in vivo, rat", "conditions": "5.6-300 mg/kg"}, "[9]": {"system": "cells co-expressing VMAT2 and DAT", "conditions": "dissociated cells co-expressing VMAT2 and DAT; cited from earlier work"}, "[10]": {"system": "nAChRs", "conditions": "cited from earlier work"}, "[11]": {"conditions": "cited from earlier work"}, "[12]": {"system": "locomotor activity", "test": "Locomotor sensitization to repeated METH administration", "type": "in vivo, rat", "method_in_brief": "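Rats randomly assigned to METH or saline groups. Day 0: 60 min chamber habituation without injection. Distance traveled on Days 1 and 10 compared with saline controls and with Day 1.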"}}, "note": "Counter-ions that a name gives are not always drawn.", "data": [{"smiles": "COc1ccc(CCCN[C@H](C)Cc2ccccc2)cc1", "note": "[GZ-11610, R-3-(4-methoxyphenyl)-N-(1-phenylpropan-2-yl)propan-1-amine]", "values": [{"measurement": "effect on distance traveled after METH in the METH-sensitized group", "setting": "[1]", "value": "dose-dependently reduced the distance traveled"}, {"measurement": "maximal inhibition (Imax) of [3H]DA uptake at VMAT2", "setting": "[2]; 0.1 nM - 0.1 mM", "value": "> 95", "unit": "%"}, {"measurement": "Ki", "setting": "[2]; read-out: Ki, inhibition of [3H]DA uptake at VMAT2, rat striatal synaptic vesicles", "value": 0.0087, "unit": "µM"}, {"measurement": "Imax, inhibition of [3H]MLA binding", "setting": "[3]", "value": "< 20", "unit": "%"}, {"measurement": "Ki", "setting": "[4]", "value": 9.5, "unit": "µM"}, {"measurement": "Imax of [3H]dofetilide binding to hERG channels", "setting": "[4]; HEK-293 cell membranes, 0.1 nM - 0.1 mM", "value": "> 80", "unit": "%"}, {"measurement": "Imax of [3H]5-HT uptake at SERT", "setting": "[5]", "value": "> 95", "unit": "%"}, {"measurement": "Ki", "setting": "[5]", "value": 5.55, "unit": "µM"}, {"measurement": "Ki", "setting": "[6]", "value": 2.51, "unit": "µM"}, {"measurement": "Imax of [3H]DA uptake at DAT", "setting": "[6]; 0.1 nM - 0.1 mM", "value": "> 95", "unit": "%"}, {"measurement": "Imax, inhibition of [3H]NIC binding", "setting": "[7]", "value": "< 20", "unit": "%"}, {"measurement": "effect on distance traveled after METH in the METH-sensitized group", "setting": "[8]; 15 min before METH 1 mg/kg s.c., vs vehicle", "value": "reduced the distance traveled"}, {"measurement": "effect on locomotor activity in the saline group", "setting": "[8]; one-way ANOVA", "value": "no significant GZ-11610 effects on locomotor activity"}]}, {"smiles": "CN1[C@@H](CC(=O)c2ccccc2)CCC[C@H]1C[C@H](O)c1ccccc1", "note": "[lobeline]", "values": [{"measurement": "reduction of METH-evoked DA efflux", "setting": "[9]", "value": 60, "unit": "%"}]}, {"smiles": "COc1ccc(CCC2CCCC(CCc3ccc(OC)cc3)N2C[C@@H](O)CO)cc1.Cl", "note": "(stereo in doubt) [GZ-793A, R-N-(1,2-dihydroxypropyl)-2,6-cis-di-(4-methoxyphenethyl)piperidine hydrochloride]", "values": [{"measurement": "selectivity for VMAT2 over nAChRs", "setting": "[10]", "value": "> 1000", "unit": "fold"}]}, {"smiles": "COc1cc2c(cc1OC)[C@H]1C[C@@H](O)[C@H](CC(C)C)CN1CC2", "note": "[dihydrotetrabenazene]", "values": [{"measurement": "reduction of METH-evoked DA efflux", "setting": "[9]", "value": 60, "unit": "%"}]}, {"smiles": "CN[C@@H](C)Cc1ccccc1", "note": "[METH, (+)-Methamphetamine hydrochloride]", "values": [{"measurement": "LogP", "setting": "[11]", "value": 2.10}, {"measurement": "distance traveled compared to saline, Day 10", "setting": "[12]; METH 1 mg/kg s.c. once daily for 10 days", "value": "increased distance traveled (p < 0.05)"}, {"measurement": "distance traveled compared to saline, Day 1", "setting": "[12]; acute METH 1 mg/kg s.c.", "value": "increased (p < 0.05) distance traveled"}]}]}
